Source: ChEMBL document CHEMBL4715825, “Synthesis and biological evaluations of marine oxohexadecenoic acids: PPARα/γ dual agonism and anti-diabetic target gene effects” (Eur J Med Chem, 2018)
The source made the active and inactive calls. The calls are words filed in the database; no cut-off is given here.

What was measured:
[1] = target: T1, Oxysterols receptor LXR-beta (Homo sapiens) (UniProt P55055); experiment: Agonist activity at recombinant human LXRbeta LBD (155 to 461 residues) expressed in African green monkey COS-1 cells at 25 to 50 uM incubated for 18 hrs by luciferase reporter gene assay; assay type: cell-based; conditions: dose 25-50 µM
T1 sequence (whole entry): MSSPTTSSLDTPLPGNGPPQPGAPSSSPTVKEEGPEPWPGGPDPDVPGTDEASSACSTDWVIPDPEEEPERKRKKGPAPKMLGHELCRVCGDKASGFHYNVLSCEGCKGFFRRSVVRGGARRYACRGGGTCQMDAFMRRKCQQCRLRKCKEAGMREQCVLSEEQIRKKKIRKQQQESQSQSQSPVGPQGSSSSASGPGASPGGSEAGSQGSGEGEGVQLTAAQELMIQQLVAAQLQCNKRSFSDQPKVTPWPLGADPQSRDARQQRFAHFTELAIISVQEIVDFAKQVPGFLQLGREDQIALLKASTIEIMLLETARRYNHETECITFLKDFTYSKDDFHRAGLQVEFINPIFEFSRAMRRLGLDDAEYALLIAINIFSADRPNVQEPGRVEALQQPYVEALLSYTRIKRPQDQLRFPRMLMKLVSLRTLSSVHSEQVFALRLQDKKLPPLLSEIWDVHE
In short: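 Transient Gal4 one-hybrid assay in COS-1 cells (7×10^4 per well), transfected 24 h after seeding. Plasmids were Gal4-DBD fused to the human nuclear receptor LBD, a 5×UAS-SV40 luciferase reporter and pRL-CMV Renilla control. Ligand in DMSO (final 0.1%) was added 5 h post-transfection. Dual-luciferase activity was read after 18 h, expressed as RLU, from three biological replicates in quadruplicate.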

[2] = target: T2, Peroxisome proliferator-activated receptor alpha (Homo sapiens) (UniProt Q07869); experiment: Agonist activity at human PPARalpha in human HuH-7 cells assessed as increase in CPT1A gene expression at 50 uM incubated for 24 hrs by SYBR-green based qPCR analysis; assay type: cell-based; conditions: filed as agonist
T2 sequence (whole entry): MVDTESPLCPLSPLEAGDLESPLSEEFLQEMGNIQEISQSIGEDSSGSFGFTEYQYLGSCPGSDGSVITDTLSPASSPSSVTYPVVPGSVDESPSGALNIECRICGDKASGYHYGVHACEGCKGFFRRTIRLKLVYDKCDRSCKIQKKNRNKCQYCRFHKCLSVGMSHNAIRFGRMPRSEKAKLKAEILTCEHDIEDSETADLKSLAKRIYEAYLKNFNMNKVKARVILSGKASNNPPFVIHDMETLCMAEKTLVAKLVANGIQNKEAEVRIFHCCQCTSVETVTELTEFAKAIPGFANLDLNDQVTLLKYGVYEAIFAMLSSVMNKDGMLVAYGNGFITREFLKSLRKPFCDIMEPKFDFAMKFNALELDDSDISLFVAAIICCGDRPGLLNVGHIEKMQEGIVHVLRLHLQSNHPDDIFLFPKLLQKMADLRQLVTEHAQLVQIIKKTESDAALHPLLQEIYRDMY
In short: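 Cells were seeded at 2×10^5 per well and treated 24 h later with compound in DMSO (final 0.1%). The next day, cells were washed and scraped into RLT buffer. RNA was isolated, and target gene mRNA was quantified by SYBR-green qPCR with specific primers.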

SGBS [3] = experiment: Induction of adipogenesis in 8 day differentiated human SGBS cells assessed as increase in PLIN1 mRNA expression at 25 uM measured upto 12 days by qRT-PCR analysis; assay type: functional, cell-based; conditions: time day <=12
In short: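 SGBS cells were grown to confluence (day 0). Quickdiff medium was supplemented with compound or rosiglitazone for 4 days, followed by 3FC medium. DMSO or DMSO:BSA served as control. RNA was harvested on days 0, 4, 8 and 12, and expression was measured by SYBR-green qPCR. Data are mean ± SEM of at least three biological replicates in duplicate.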

SGBS [4] = experiment: Effect on diabetic complication pathway in 8 day differentiated human SGBS cells assessed as downregulation of extracellular matrix-recptor interaction genes at 25 uM incubated for 8 days by Illumina sequencing method; assay type: functional, cell-based
In short: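 SGBS cells were differentiated 4 days in Quickdiff supplemented with compound:BSA or rosiglitazone, then 4 days in 3FC. Total RNA was extracted, and strand-specific TruSeq libraries were sequenced on NextSeq 500 (2×75 bp paired-end). Reads were aligned to hg19 with Tophat/Bowtie and counted as RPKM by Cufflinks. Values are log2 fold over day 0 cells, grouped into KEGG gene sets (n = 2-4).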

[5] = target: T3, Peroxisome proliferator-activated receptor gamma (Homo sapiens) (UniProt P37231); experiment: Agonist activity at human PPARgamma in 8 day differentiated human SGBS cells assessed as increase in ADIPOQ gene expression at 25 uM incubated for 24 hrs by SYBR-green based qPCR analysis; assay type: cell-based; conditions: filed as agonist
T3 sequence (whole entry): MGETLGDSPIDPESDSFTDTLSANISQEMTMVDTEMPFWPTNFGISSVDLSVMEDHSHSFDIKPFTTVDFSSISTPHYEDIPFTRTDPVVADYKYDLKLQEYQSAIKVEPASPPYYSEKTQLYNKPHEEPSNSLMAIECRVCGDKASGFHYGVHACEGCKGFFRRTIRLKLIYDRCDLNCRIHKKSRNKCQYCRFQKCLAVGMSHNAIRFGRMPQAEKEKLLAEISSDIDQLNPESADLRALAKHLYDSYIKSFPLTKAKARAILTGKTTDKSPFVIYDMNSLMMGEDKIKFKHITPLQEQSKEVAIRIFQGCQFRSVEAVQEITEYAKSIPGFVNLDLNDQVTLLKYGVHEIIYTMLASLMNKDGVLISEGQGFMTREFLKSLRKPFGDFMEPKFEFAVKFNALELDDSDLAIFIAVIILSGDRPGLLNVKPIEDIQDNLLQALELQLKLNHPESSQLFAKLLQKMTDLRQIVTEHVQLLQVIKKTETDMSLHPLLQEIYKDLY
In short: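 SGBS preadipocytes were seeded at passage P6-P8 and grown to confluence. They were differentiated for 4 days in Quickdiff (3FC plus dexamethasone, IBMX and rosiglitazone), then kept in 3FC with medium renewed every fourth day. On day 8, cells were stimulated for 24 h in 3FC with compound:BSA or rosiglitazone. SYBR-green qPCR used gene-specific primers. Data are mean ± SEM of three biological replicates in duplicate.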

[6] = target: T3, Peroxisome proliferator-activated receptor gamma (Homo sapiens); experiment: Agonist activity at human PPARgamma in 8 day differentiated human SGBS cells assessed as decrease in […] gene expression at 25 uM incubated for 24 hrs by SYBR-green based qPCR analysis; assay type: cell-based; conditions: filed as agonist

Row | Activity [1] | Activity [2] | Activity [5] | Activity [6] | Compound | Activity (SGBS [3]) | Activity (SGBS [4])
1 | inactive | Active | Active | Active | CCCCCCCC(=O)/C=C/CCCCCC(=O)O | Active | Active
2 | inactive | Active | Active | Active | CCCCC/C=C/C(=O)CCCCCCCC(=O)O | Active | Active
